Compound activity: PubChem BioAssay, The Scripps Research Institute Molecular Screening Center
In the library only some 1.8% were active in any assay of this set; here they are far more common.
HTRA1 inh = blocks human HTRA1 serine peptidase. Q92743. recombinant HTRA1, FP-rhodamine activity-based probe, fluorescence polarization. inhibition, % at 5.96 µM. 0.5% of 340,000 active. AID 504803; in the data active means inhibition above about 36%;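 further: 0% = enzyme with DMSO and 100% = wells lacking enzyme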
ABHD4 inh = ABHD4 (mouse) inhibition, primary FP screen | inhibition, % at 8.92 µM | 0.54% of 370,000 active | Q8VD66 | purified mABHD4, FP-Rh probe fluorescence polarization | AID 720543;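 active means inhibition exceeding the mean over every tested compound plus 3 SD, cut at about 30% in these data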;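 further: 0% = plate median of compound wells and 100% = S159A mutant with DMSO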
Target sequence (Q8VD66 whole entry, looked up): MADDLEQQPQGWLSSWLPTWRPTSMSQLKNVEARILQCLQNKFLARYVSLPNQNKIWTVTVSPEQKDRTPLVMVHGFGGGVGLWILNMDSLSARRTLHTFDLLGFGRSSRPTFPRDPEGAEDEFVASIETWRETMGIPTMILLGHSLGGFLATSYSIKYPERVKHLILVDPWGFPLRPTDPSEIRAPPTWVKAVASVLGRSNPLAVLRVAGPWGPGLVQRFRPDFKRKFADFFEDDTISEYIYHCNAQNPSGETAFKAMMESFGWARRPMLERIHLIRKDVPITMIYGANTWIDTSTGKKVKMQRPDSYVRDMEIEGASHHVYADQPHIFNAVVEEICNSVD
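Doses – 8.92 µM, single dose · Material – wild-type mouse ABHD4 protein · Replication – single well per compound (singlicate) · Measure – percent inhibition of probe binding, normalized to plate controls · Schedule – 45 min compound pre-incubation plus 60 min probe step, 25 °C · Detection – fluorescence polarization with parallel and perpendicular emission, 525/598 nm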
TCR-CD3 inh = blocks the human TCR-CD3 interaction | TAMRA-labeled TCR probe fluorescence, biochemical | inhibition, % at 9.4 µM | 0.37% of 360,000 active | AID 651800; in the data active means inhibition above about 19%;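 further: recombinant mutant TCR 2C K166C tagged with TAMRA read by polarization; 0% = receptor in buffer alone and 100% = receptor with positive control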
Tn7 DDE FP = disrupts Tn7 cyclic peptide binding to fibrin D-Dimer-E complex; AID 720508; 0.13% of 370,000 active; FP displacement of FITC-Tn7 peptide from fibrin DD(E); 0% = median of compound wells per plate; inhibition, % at 8.3 µM;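 active means inhibition above the mean of compounds falling within the control limits plus 3 SD of them, cut at about 14% in these data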;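 further: 0% = plate median of compound wells and 100% = 10 µM Aha-Tn7 peptide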
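Also added: labelled Tn7 tracer, 0.1 µM; Assay system: human fibrin DD(E) protein; Amount: 2 µM fibrin DD(E); Schedule: 10 min compound pre-incubation, 3 h probe incubation at room temperature; Repeats: one replicate per compound; Read-out basis: percent inhibition; Measured by: fluorescence polarization of the labelled Tn7 tracer.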
SIAE inh = human SIAE inhibition, primary screen; 0.69% of 370,000 active; SIAE FP-Rh probe binding, fluorescence polarization; AID 1053197; inhibition, % at 9.66 µM;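 active means inhibition above a cutoff: mean of compounds within the control limits plus 3 SD of those, cut at about 17% in these data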;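 further: 0% = plate median of compound wells and 100% = probe without SIAE protein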
Tn6 DDE FP = DD(E)-Tn6 binding inhibition, primary FP screen; 0.21% of 370,000 active; inhibition, % at 8.3 µM; AID 720509; Fibrin DD(E) TRITC-Tn6 fluorescence polarization displacement;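 active means inhibition above a per-campaign cutoff: mean of compounds within control limits plus 3 SD, cut at about 15% in these data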;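 further: 0% = median of all compound wells on the plate and 100% = blocking peptide control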
HTRA1 inh conf = confirmation of human HTRA1 inhibitors | shares compounds with HTRA1 inh | recombinant HTRA1, FP-rhodamine activity-based probe, fluorescence polarization | inhibition, % at 5.96 µM | 66% of 1,600 active | AID 540248;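 active means mean inhibition over three repeats above a set limit taken from the earlier primary screen, cut at about 37% in these data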;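 further: 0% = HTRA1 with DMSO and 100% = wells lacking HTRA1; inhibitors block probe binding so polarization drops and inhibition rises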
Active calls of the source: *; x = no result shown.

SMILES	HTRA1 inh	ABHD4 inh	TCR-CD3 inh	Tn7 DDE FP	SIAE inh	Tn6 DDE FP	HTRA1 inh conf
COc1ccccc1CNc1ccc(N2CCCCC2)cc1	57*	x	x	x	x	x	14
CCCC(=O)NC(c1ccccc1Cl)c1ccc2cccnc2c1O (stereo not drawn)	38*	7	-5	-7	15	1	40*
Oc1ccc(N=Nc2n[nH]c(-c3ccccc3)n2)cc1	4	-3	-6	9	-4	-6	x
CN(C)c1ccc(CNC(=O)C2Cc3c(-c4cccc(C(N)=O)c4)ccnc3O2)cc1 (stereo not drawn)	x	7	-5	3	5	-5	x
O=c1c2cccnc2[nH]c(=S)n1Cc1ccccc1	3	10	-1	-8	-3	-4	x
Cc1cc2cc(CNC(=S)NC3CCCCC3)ccc2n1C	40*	6	-9	1	0	-4	-6
Cc1c(C(=O)Nc2ccc(Nc3ccccc3)cc2)cccc1[N+](=O)[O-]	26	-2	1	-7	8	1	x
CC(=O)NC(c1ccc(C)cc1)c1cc([N+](=O)[O-])c2cccnc2c1O (stereo not drawn)	30	12	-1	4	5	-2	x
O=S(=O)(O)c1cccc2c(N=Nc3ccc(O)c4ncccc34)cccc12	71*	x	x	x	x	x	75*
CCOC(=O)C1CCCN(C(=O)c2sc(-c3ccccc3)nc2C)CC1 (stereo not drawn)	x	-2	5	-7	1	5	x
CC1C(=O)CC2C3(C)CCC2(C(C)C(=O)O)C(=O)C13 (stereo not drawn)	x	4	-1	-9	-2	-7	x
Cc1cc(SCC(=O)N/N=C/c2ccc(O)c(O)c2O)c(C)cc1Br	62*	50*	11	5	35*	-8	67*
CCOC(=O)c1oc2cc(O)ccc2c(=O)c1-c1ccccc1OC	-5	-5	5	4	2	-2	x
Cc1nc(N)sc1-c1csc(Nc2ccc(Cl)cn2)n1	42*	20	-1	0	15	2	37*
COc1ccccc1N(C)S(=O)(=O)c1ccc(C(=O)N2CCCC(C(F)(F)F)C2)cc1 (stereo not drawn)	-2	x	x	x	x	x	x
Cc1ccc(/C=C2\SC(=S)N(/N=C/c3cc([N+](=O)[O-])ccc3O)C2=O)o1	49*	x	x	x	x	x	39*
CCC(=O)NC(c1ccc(C)cc1)c1cc([N+](=O)[O-])c2cccnc2c1O (stereo not drawn)	38*	9	2	9	11	0	71*
Cc1ccc(C(=O)NC2CCCC2)cc1S(=O)(=O)N1CCCCC1	3	-4	9	0	2	-4	x
O=[N+]([O-])c1cc(F)c2cccnc2c1O	55*	16	1	1	9	1	48*
Cc1cc(NC(c2ccc(Cl)cc2)c2ccc3cccnc3c2O)no1 (stereo not drawn)	48*	17	-5	11	12	3	51*
COc1ccc(C(=O)N/N=C(\C)c2ccc3c(c2)C2C=CCC2C(c2ccccc2)N3)cc1 (stereo not drawn)	15	x	x	x	x	x	x
COc1cccc(CN2CCC2(C)C(=O)Nc2ccc(Cl)c(Cl)c2)c1F (stereo not drawn)	x	-1	5	3	0	-3	x
COc1ccc2nc(NN=C(C)c3ccccn3)cc(C)c2c1	55*	-13	1	2	-2	-4	67*
O=C(Cn1cc([N+](=O)[O-])cn1)N1CCN(c2ccccc2)CC1	-5	6	0	-6	5	2	x
COc1cc(CC(=O)N2CCc3ccccc32)cc(OC)c1OC	8	6	-1	2	-1	-1	x
SMILES	HTRA1 inh	ABHD4 inh	TCR-CD3 inh	Tn7 DDE FP	SIAE inh	Tn6 DDE FP	HTRA1 inh conf
CCOC(=O)C1CCN(Cc2cnc(NC(=O)OC)s2)CC1	-1	9	3	-2	-3	-2	x
O=S(=O)(O)c1cc(O)ccc1O	2	2	-1	1	3	1	x
Cc1nn(-c2ccccc2)c2nc(N)c(C#N)c(-c3ccc(O)c(O)c3)c12	74*	1	8	2	-11	-1	76*
COc1cccc(/C=N/Nc2ncnc3c2ncn3Cc2ccccc2)c1O	41*	25	17	-5	3	-7	47*
CCCCC1=CC2=CC(=O)C(C)(OC(=O)C3CCCC3)C(=O)C2=CO1 (stereo not drawn)	39*	24	2	6	5	10	44*
Cc1cc2cc(CNC(=S)NCc3ccccc3)ccc2n1C	49*	14	0	-4	8	3	-16
CCn1c(=O)n(CC(=O)N2CCCN(Cc3ccccc3)CC2)c(=O)c2ccccc21	x	3	x	2	-7	3	x
Cc1ccc(C(=O)c2coc3ccc(O)c(Cl)c23)cc1	-8	-21	1	8	1	0	x
NC(=O)C1CN(C(=O)c2cccc(S(=O)(=O)N3CCc4ccccc43)c2)c2ccccc2O1 (stereo not drawn)	3	-7	0	1	-7	-12	x
Cc1sc2ncnc(N/N=C/c3ccccc3O)c2c1C	60*	22	-1	-1	3	1	61*
CC(=NNc1nc2ccccc2o1)c1cc2ccccc2cn1	56*	16	-1	6	5	-2	70*
CN(C)CCCNC(=O)c1ccc(-c2cc(O)c3ncccc3c2)cc1	69*	11	-9	-2	0	0	85*
Cc1occc1-c1nnc(SCC(=O)Nc2ccc3ncccc3c2)n1-c1ccccc1	x	-3	x	2	-5	-1	x
Cc1ccc(Nc2nc(-c3sc(N)nc3C)cs2)cc1	50*	16	-2	2	6	-2	31
Cc1cccc(NC(=O)NCCCN2CCN(c3ccc(F)cc3)CC2)c1	x	6	x	-4	-2	6	x
CC(C)(C)C(=O)Nc1ccc(C(=O)N/N=C/c2ccccc2OC(=O)c2ccccc2)cc1	7	-89	4	-6	-68	-4	x
COc1ccc(C)cc1NC(=O)CCCNC(=O)Cn1cnc2sc(C)c(C)c2c1=O	3	-6	-8	2	-3	1	x
Cc1ccc2nc(NNC(=O)c3ccc(S(=O)(=O)N4CCc5ccccc5C4)cc3)sc2c1	49*	-1	-4	-8	-6	-13	26
COc1ccccc1NC(=S)NCc1ccc2c(c1)cc(C)n2C	38*	2	-1	-1	4	2	-6
